Experimental data taken from ChEMBL document CHEMBL1133135, “Grignard-mediated synthesis and preliminary biological evaluation of novel 3-substituted farnesyl diphosphate analogues” (Bioorg Med Chem Lett, 2000).

Target: Protein farnesyltransferase (Homo sapiens, UniProt P49354+P49356)
Assay: Inhibitory activity against recombinant mammalian protein Farnesyltransferase expressed in baculovirus
Procedure, shortened: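 Recombinant mammalian FTase, baculovirus-expressed and purified, assayed continuously by fluorescence with dansyl-GCVLS-OH as peptide cosubstrate and the FPP analogue as isoprenoid. IC50 is taken from the decrease in activity with rising analogue concentration. Analogue concentrations were verified by phosphate analysis.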

Row | SMILES | IC50
1 | C=CC/C(=C\COP(=O)(O)OP(=O)(O)O)CC/C=C(\C)CCC=C(C)C | 119 nM
2 | CC(C)=CCC/C(C)=C/CC/C(=C/COP(=O)(O)OP(=O)(O)O)c1ccc(F)cc1 | 10100 nM
3 | C=C(C)/C(=C\COP(=O)(O)OP(=O)(O)O)CC/C=C(\C)CCC=C(C)C | 18 nM
4 | CC(C)=CCC/C(C)=C/CC/C(=C/COP(=O)(O)OP(=O)(O)O)CC(C)(C)C | 6600 nM

Now from value to molecule:

Row | IC50 | SMILES
5 | 35 nM | CC(C)=CCC/C(C)=C/CC/C(=C/COP(=O)(O)OP(=O)(O)O)C(C)C
6 | 290 nM | CC(C)=CCC/C(C)=C/CC/C(=C/COP(=O)(O)OP(=O)(O)O)CC(C)C
7 | 102 nM | CCC(C)/C(=C\COP(=O)(O)OP(=O)(O)O)CC/C=C(\C)CCC=C(C)C (stereo not drawn)
8 | 453 nM | CCC/C(=C\COP(=O)(O)OP(=O)(O)O)CC/C=C(\C)CCC=C(C)C
